Most compounds without a hit are left out; they make up all but 1.9% or so of the library.
CHRM4 agonist: human M4 muscarinic receptor agonists, primary screen, CHO-K1 cells, Fluo-8 calcium fluorescence; Muscarinic acetylcholine receptor M4 (Homo sapiens), P08173; CHO-K1 hM4/Gqi5; vehicle 0%, full acetylcholine response 100%; activation, % at 3 µM; 360,000 tested, 0.14% active; AID 624127, 2012;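 active = activation above the run mean over all test wells plus 3 SD, cut at about 32% in these data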;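 note: peak over basal fluorescence ratio per well then scaled between controls; 0% = DMSO wells and 100% = acetylcholine at EC100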
CHRM4 PAM: human M4 muscarinic receptor positive allosteric modulators, primary screen, CHO-K1 cells, Fluo-8 calcium fluorescence | CHO-K1 hM4/Gqi5, ACh EC20; 0% = ACh EC20, 100% = maximal ACh | activation, % at 3 µM | AID 624126, 2012 | Muscarinic acetylcholine receptor M4 (Homo sapiens), P08173 | 360,000 tested, 0.4% active;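 active = activation above its plate's cutoff, the mean activation of sample wells plus 3 SD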
M5 PAM: human M5 muscarinic receptor positive allosteric modulators, primary screen, CHO-K1 cells, Fluo-8 calcium fluorescence; Muscarinic acetylcholine receptor M5 (Homo sapiens), P08912; CHO-K1 hM5, ACh EC20 PAM; 0% = ACh EC20, 100% = ACh EC100; activation, % at 3 µM; 360,000 tested, 0.3% active; AID 624038, 2012;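 active = activation above the run cutoff, the mean activation of all test compounds plus 3 SD, cut at about 18% in these data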
Target sequence (P08912 whole entry, looked up): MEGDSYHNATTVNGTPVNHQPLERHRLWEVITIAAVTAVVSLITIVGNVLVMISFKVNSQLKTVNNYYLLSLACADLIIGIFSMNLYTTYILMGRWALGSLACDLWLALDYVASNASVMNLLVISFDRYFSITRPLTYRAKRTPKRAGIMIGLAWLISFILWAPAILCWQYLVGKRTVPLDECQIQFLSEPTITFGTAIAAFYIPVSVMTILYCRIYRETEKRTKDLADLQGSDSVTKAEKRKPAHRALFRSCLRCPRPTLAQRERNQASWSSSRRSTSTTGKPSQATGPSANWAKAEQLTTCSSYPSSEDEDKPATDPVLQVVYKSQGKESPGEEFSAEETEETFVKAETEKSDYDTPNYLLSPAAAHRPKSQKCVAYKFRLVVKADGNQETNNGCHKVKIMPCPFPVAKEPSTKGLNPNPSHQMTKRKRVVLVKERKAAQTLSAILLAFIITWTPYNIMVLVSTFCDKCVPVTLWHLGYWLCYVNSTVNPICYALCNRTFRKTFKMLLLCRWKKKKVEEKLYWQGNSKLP
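Probe or stimulus: acetylcholine, EC20 level; Assay system: human M5 receptor in CHO-K1 cells; Schedule: compound preincubation 140 s before EC20 acetylcholine addition; Technique: intracellular calcium via Fluo-8 fluorescence; Dosing: single-point, 3 µM nominal; Read-out basis: percent activation from peak-over-basal fluorescence ratio, scaled EC20-to-EC100 acetylcholine; Repeats: one well per compound, no replicates.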
M5 antag: human M5 muscarinic receptor antagonists, primary screen, CHO cells, Fluo-8 calcium fluorescence | CHO-hM5 cells, ACh EC80 | inhibition, % at 3 µM | 360,000 tested, 0.59% active | AID 624040, 2012;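 active = inhibition above a per-plate cutoff, the mean of that plate's test compounds plus 3 SD, cut at about 27% in these data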;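 note: 0% = acetylcholine EC80 with DMSO and 100% = DMSO without agonist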
M5 ag: human M5 muscarinic receptor agonists, primary screen, CHO-K1 cells, Fluo-8 calcium fluorescence; Muscarinic acetylcholine receptor M5 (Homo sapiens), P08912; CHO-K1 hM5 cells; 0% DMSO wells, 100% maximal acetylcholine response; activation, % at 3 µM; 360,000 tested, 0.19% active; AID 624037, 2012;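 active = activation above the run's mean over test compounds plus 3 SD, cut at about 23% in these data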;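 note: signal is peak over basal fluorescence ratio across the kinetic read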
M4 antag: human M4 muscarinic receptor antagonists, primary screen, CHO cells, Fluo-8 calcium fluorescence. 360,000 tested, 0.73% active. CHO-hM4 cells, ACh EC80. Muscarinic acetylcholine receptor M4 (Homo sapiens), P08173. inhibition, % at 3 µM. AID 624125, 2012;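 active = inhibition above its plate's cutoff, the mean inhibition of sample wells plus 3 SD, cut at about 27% in these data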;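 note: 0% = acetylcholine EC80 with DMSO and 100% = DMSO without agonist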
Starred values were filed as active, the others as inactive.

SMILES | CHRM4 agonist | CHRM4 PAM | M5 PAM | M5 antag | M5 ag | M4 antag
COc1ccc(S(=O)(=O)N2CCN(c3ccccc3)CC2)cc1 | 1 | 1 | -12 | 28* | -5 | 4
CCCOc1ccc(C(=O)NNC(=S)NC(=O)c2ccco2)cc1 | 126* | -49 | -29 | 31* | 60* | 19
FC(F)c1nnc2ccc(Cl)nn12 | 1 | 10 | -1 | 11 | -1 | -6
Cc1ccc(-c2c(C(=O)N/N=C/c3ccsc3)nnn2-c2nonc2N)cc1 | 8 | -6 | 0 | 0 | 26* | -8
CC[C@H]1O[C@H](C)CC2=C1C(=O)OC(C)(C)O2 | 10 | 23* | -1 | 2 | 2 | -5
CC(=NNc1nc2ccccc2s1)c1ncccn1 | 12 | 0 | 1 | 16 | 11 | 48*
COc1ccccc1N(C)S(=O)(=O)c1ccc(C(=O)Nc2nccs2)cc1 | 16 | -9 | -21 | 9 | 3 | -3
COc1ccccc1C(CC(=O)c1ccccc1)CC(=O)c1ccccc1 | 0 | -8 | -12 | -4 | -3 | -7
NC(=O)C1CCN(c2cc(Cl)nc(N)n2)CC1 | 2 | 26* | 1 | -11 | -6 | -15
COc1ccc(C2=Nn3c(nnc3-c3ccccc3F)SC2)cc1OC1CCOC1 (stereo not drawn) | 8 | 2 | -16 | 3 | 0 | -11
O=C1N[C@H]2CC=C[C@H]2Nc2ccccc21 | 0 | 0 | -4 | -2 | 0 | -17
Cc1oc(-c2ccccc2)cc1C(=O)Nc1cccc(C(=O)O)c1 | 1 | 43* | 14 | -2 | -4 | -5
CCC(NC(=S)NCc1ccc(F)cc1)c1ccc(C(C)C)cc1 (stereo not drawn) | 9 | -16 | -12 | 13 | -2 | 82*
CCOc1ccc(N2C(=O)C(C)CNC2=S)cc1 (stereo not drawn) | 0 | 1 | -1 | 0 | 2 | 2
COCCn1cnc2c1c(=O)n(CC(=O)Nc1cc(C)on1)c(=O)n2Cc1ccccc1 | 1 | 24* | -3 | -1 | -5 | 4
COc1oc(C(=O)NC2CCCCC2)c(-c2ccc(Cl)cc2)c1S(=O)(=O)c1ccccc1 | 1 | 5 | 1 | -2 | -5 | -8
Cc1cc(C)n(-c2nnc(C)n2/N=C/c2ccccc2OCc2ccccc2Cl)n1 | -1 | 4 | 0 | 8 | -2 | 2
Cc1cccc(NC(=O)CCc2ccccc2)c1C | 0 | 3 | 26* | -18 | 0 | -15
Cc1ccc(S(=O)(=O)N(C)CC(=O)NNC(=O)CCS(=O)(=O)c2ccccc2)cc1 | 1 | 6 | -9 | 5 | 1 | -18
CCC(C(=O)Nc1cc(Cl)ccc1OC)c1ccccc1 (stereo not drawn) | -2 | 13 | 19* | -11 | -4 | -5
Fc1ccc(C2=CC(c3ccc(Br)o3)n3ncnc3N2)cc1 (stereo not drawn) | 3 | -7 | -6 | 0 | 3 | 2
COc1cccc(OC)c1C(=O)Nc1ccccc1C(=O)N1CCOCC1 | 1 | 0 | -13 | 33* | -5 | -1
CCCCNc1nc(NCc2ccccc2)nc2ccccc12 | 105* | -18 | -25 | 82* | 80* | 90*
O=C(O)CCC(=O)NNc1nc2ccccc2nc1-c1ccccc1 | 1 | 6 | 19* | 0 | 1 | 1
O=C(NCc1ccncc1)Nc1cccc(Cl)c1 | 1 | 1 | 2 | -5 | -7 | -7
SMILES | CHRM4 agonist | CHRM4 PAM | M5 PAM | M5 antag | M5 ag | M4 antag
Cc1cc(C)n(CCCNC(=O)c2ccc3c(c2)NC(=O)CS3)n1 | 1 | 6 | 25* | 2 | -12 | -4
COc1cc(CN2C[C@@H](CO)O[C@@H](n3cnc4c(NCCCO)ncnc43)C2)cc(OC)c1OC | 0 | 0 | 0 | 3 | 1 | 1
O=C(CCC(=O)N(CC(=O)NC1CCCC1)Cc1ccc(F)cc1)Nc1nccs1 | 0 | 4 | 5 | 3 | -3 | 0
O=C(O)c1ccccc1O | 2 | 13 | -14 | -9 | 26* | -26
COc1ccc(NC(=O)c2ccco2)cc1N | 3 | 5 | 20* | -2 | -2 | -9
CCOc1ccccc1C(C(=O)NC1CCCC1)N(C(=O)c1csnn1)C1CC1 (stereo not drawn) | 1 | 5 | -2 | 5 | -3 | -14
CCN1CCN(C(=O)c2cc(COc3ccc4ncccc4c3)on2)CC1 | 12 | 0 | -13 | 5 | 8 | 8
COc1cccc2c1C(=O)c1c(O)c3c(c(O)c1C2=O)C[C@@](O)(C(=O)CO)C[C@@H]3OC1CC(N)C(O)C(C)O1 (stereo partly drawn) | 17 | -2 | -29 | 26 | 75* | 4
O=C(NCCCN1CCCC1)c1ccc2c(c1)N(Cc1ccc(F)cc1)C(=O)c1ccccc1S2=O (stereo not drawn) | 1 | -8 | -2 | 8 | -9 | -1
Cn1c(C(=O)OC(C(=O)NC2CCCCC2)c2cccnc2)cc2sccc21 (stereo not drawn) | 2 | 4 | -5 | 41* | -8 | -4
COc1cc(C2C=C(C34CC5CC(CC(C5)C3)C4)NC(=S)N2)cc(OC)c1OC (stereo not drawn) | -2 | -12 | -14 | 7 | -7 | 19
Cc1cc(OCc2cc(C(=O)NCCN3CCCCC3CO)no2)cc(C)c1Cl (stereo not drawn) | 10 | -7 | -13 | 9 | -4 | -2
CCOC(=O)c1c(S(=O)(=O)NCC(=O)Nc2cc(C)ccc2C)c(C)n(C)c1C | -1 | -3 | -5 | 16 | -5 | 9
Fc1ccc(C2N(c3ccccc3)C(=S)N3CCCN23)cc1 (stereo not drawn) | -1 | -23 | -4 | 8 | -18 | 11

Assay outcomes deposited in PubChem by The Scripps Research Institute Molecular Screening Center.
